Experimental data from ChEMBL document CHEMBL4828745, “Discovery and Structure-Activity Relationships of Quinazolinone-2-carboxamide Derivatives as Novel Orally Efficacious Antimalarials” (J Med Chem, 2021).
pIC50: −log10 of the molar value.

Experiments:
CYP2C9 = CYP2C9 (Homo sapiens, UniProt P11712); test: Inhibition of CYP2C9 (unknown origin) at 10 uM by UPLC-MS analysis relative to control; format: ADME
Summary of the method: (§1)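 Human liver microsomes, using a substrate-specific metabolite approach. Test compound at 1 and 10 μM. Reference inhibitors: furafylline (1A2), sulfaphenazole (2C9), quinidine (2D6), ketoconazole (3A4). Specific metabolites quantified by UPLC-MS. Percent inhibition relative to incubation without inhibitor.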

CYP1A2 = target: T1, CYP1A2 (Homo sapiens, UniProt P05177); test: Inhibition of CYP1A2 (unknown origin) at 10 uM by UPLC-MS analysis relative to control; format: ADME; summary of the method: as §1
T1 sequence (P05177 whole entry): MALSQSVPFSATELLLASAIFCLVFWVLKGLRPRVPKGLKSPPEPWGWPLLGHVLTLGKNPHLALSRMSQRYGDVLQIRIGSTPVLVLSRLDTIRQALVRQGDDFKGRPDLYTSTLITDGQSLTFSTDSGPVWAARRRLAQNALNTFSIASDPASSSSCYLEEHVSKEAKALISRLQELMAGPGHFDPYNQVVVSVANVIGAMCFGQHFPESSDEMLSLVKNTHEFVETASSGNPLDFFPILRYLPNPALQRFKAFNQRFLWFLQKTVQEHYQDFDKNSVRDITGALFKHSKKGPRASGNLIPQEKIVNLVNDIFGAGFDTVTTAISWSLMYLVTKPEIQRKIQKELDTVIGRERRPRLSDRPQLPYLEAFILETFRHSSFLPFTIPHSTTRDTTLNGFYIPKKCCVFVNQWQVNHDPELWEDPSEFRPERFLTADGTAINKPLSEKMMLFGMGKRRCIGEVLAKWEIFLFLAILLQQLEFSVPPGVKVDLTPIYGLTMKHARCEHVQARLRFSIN

[1] = target: Voltage-gated inwardly rectifying potassium channel KCNH2 (Homo sapiens, UniProt Q12809); test: Inhibition of human ERG by QPatch automated patch clamp system
Voltage-gated inwardly rectifying potassium channel KCNH2, sequence (Q12809 whole entry): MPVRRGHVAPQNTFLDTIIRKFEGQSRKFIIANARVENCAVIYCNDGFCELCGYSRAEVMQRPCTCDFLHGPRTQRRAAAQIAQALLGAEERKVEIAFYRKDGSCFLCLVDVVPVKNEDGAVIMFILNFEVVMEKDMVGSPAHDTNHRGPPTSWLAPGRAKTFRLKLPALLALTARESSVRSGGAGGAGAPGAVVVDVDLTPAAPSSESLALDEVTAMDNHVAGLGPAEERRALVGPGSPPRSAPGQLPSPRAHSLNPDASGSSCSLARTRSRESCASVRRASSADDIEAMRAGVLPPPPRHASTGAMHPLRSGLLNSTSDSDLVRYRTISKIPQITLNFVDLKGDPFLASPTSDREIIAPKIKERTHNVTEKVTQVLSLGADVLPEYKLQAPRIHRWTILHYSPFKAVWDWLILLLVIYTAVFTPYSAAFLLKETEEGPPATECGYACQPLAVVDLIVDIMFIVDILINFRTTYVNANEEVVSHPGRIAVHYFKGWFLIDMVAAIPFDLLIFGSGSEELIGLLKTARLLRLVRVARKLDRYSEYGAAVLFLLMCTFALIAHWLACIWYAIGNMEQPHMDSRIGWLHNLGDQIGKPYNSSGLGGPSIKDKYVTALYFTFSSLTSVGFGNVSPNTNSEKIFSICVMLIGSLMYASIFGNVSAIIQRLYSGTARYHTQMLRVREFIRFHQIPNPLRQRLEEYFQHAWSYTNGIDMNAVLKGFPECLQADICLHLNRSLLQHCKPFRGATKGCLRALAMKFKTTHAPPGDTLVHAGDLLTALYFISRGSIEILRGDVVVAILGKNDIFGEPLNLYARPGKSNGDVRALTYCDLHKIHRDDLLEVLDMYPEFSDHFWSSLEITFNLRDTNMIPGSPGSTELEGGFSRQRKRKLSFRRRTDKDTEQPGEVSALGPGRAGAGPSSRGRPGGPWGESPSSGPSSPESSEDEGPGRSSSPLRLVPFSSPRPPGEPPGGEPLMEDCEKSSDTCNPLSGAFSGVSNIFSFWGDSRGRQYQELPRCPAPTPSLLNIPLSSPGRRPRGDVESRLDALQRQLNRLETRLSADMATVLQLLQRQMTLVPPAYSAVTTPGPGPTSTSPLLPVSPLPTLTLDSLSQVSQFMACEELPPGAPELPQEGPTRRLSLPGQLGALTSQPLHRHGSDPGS
Summary of the method: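 hERG current recorded on a QPatch automated patch clamp at four concentrations in 0.5-log steps.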

Plasmodium falciparum [2] = test: Antiplasmodial activity against Plasmodium falciparum 3D7 infected in human erythrocyte assessed as intraerythrocytic growth inhibition incubated for 72 hrs by DAPI-staining based imaging analysis; format: functional, organism-based; conditions: 3D7, 72 h
Summary of the method: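 P. falciparum 3D7 cultured in RPMI1640 with hypoxanthine, HEPES, 2.5 mg/mL AlbuMAX II and 5% human serum. Sorbitol-synchronized rings exposed 72 h at 37 °C under 5% CO2/5% O2, then DAPI-stained with saponin/Triton X-100 for 8 h in the dark. High-content imaging with spot detection. Duplicate points. Reference antimalarials run in each assay.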

Plasmodium falciparum [3] = test: Antimalarial activity against Plasmodium falciparum 3D70087/N9 infected in humanized NODscidlL2Rgamma null mouse model assessed as reduction in parasitemia at 50 mg/kg, po for 4 consecutive days measured after 7 days of post infection relative to control; format: functional; conditions: 3D70087/N9, po, 96 h, time 4 day
Summary of the method: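 P. falciparum humanized SCID mouse model. Monosodium tetrahydrate salt given orally at 50 or 100 mg/kg on 4 consecutive days, n = 2 mice per group. Parasitemia read at day 7 post infection versus untreated controls.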

[4] = Toxicity in SCID mouse infected with Plasmodium falciparum 3D70087/N9 at 50 to 100 mg/kg, po for 4 consecutive days measured after 7 days of post infection; format: organism-based; conditions: in vivo, 96 h, dose 50-100 mg/kg, time 4 day
[5] = Kinetic solubility of the compound in pH 6.5 phosphate buffer by nephelometry; format: physicochemical; conditions: read-out: Kinetic_solubility
Summary of the method: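 DMSO stock spiked into pH 6.5 phosphate buffer (1% DMSO final). After 30 min, solubility range estimated by nephelometry.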

Plasmodium falciparum [6] = test: Antimalarial activity against Plasmodium falciparum Cam3.1 harbouring Pf-crt, Pf-mdrl,Pf-dhfr, Pf-dhps, pf-kelch13 mutated loci assessed as inhibition of parasite growth incubated for […] by [3H]hypoxanthine incorporation assay based liquid scintillation counting method; format: functional, organism-based
Summary of the method: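 Drug-resistant laboratory P. falciparum strains were compared against the sensitive strain NF54. Growth inhibition was read by a modified [3H]hypoxanthine incorporation assay over 72 h. IC50 is the mean of two independent biological replicates. Chloroquine and artesunate served as controls.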

CYP3A4 = CYP3A4 (Homo sapiens, UniProt P08684); test: Inhibition of CYP3A4 (unknown origin) at 10 uM by UPLC-MS analysis relative to control; format: ADME; summary of the method: as §1
CYP3A4, sequence (P08684 whole entry): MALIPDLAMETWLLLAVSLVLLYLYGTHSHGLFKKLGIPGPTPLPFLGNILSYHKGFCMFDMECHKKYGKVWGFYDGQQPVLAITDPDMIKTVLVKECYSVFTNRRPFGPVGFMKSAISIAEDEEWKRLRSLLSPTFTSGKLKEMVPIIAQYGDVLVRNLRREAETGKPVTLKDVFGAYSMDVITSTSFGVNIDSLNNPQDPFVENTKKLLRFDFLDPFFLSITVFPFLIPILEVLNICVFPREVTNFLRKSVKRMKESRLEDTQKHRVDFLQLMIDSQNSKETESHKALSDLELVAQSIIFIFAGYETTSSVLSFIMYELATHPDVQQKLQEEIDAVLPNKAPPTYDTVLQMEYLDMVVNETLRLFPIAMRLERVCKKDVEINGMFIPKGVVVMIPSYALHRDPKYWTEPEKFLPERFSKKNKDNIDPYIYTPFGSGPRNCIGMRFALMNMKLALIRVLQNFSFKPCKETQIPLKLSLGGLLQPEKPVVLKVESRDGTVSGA

Plasmodium falciparum [7] = test: Antimalarial activity against Plasmodium falciparum Dd2 ELQ-300 mutant harbouring Pf-cytB assessed as inhibition of parasite growth incubated for […] by [3H]hypoxanthine incorporation assay based liquid scintillation counting method; format: functional, organism-based
Summary of the method: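 Genetically engineered P. falciparum lines carried mutations introduced into the Dd2 wild-type strain, which was tested alongside them. Growth inhibition was read by [3H]hypoxanthine incorporation over 72 h. IC50 is the mean of two independent biological replicates. Chloroquine and artesunate served as controls.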

CYP2C9, sequence (P11712 whole entry): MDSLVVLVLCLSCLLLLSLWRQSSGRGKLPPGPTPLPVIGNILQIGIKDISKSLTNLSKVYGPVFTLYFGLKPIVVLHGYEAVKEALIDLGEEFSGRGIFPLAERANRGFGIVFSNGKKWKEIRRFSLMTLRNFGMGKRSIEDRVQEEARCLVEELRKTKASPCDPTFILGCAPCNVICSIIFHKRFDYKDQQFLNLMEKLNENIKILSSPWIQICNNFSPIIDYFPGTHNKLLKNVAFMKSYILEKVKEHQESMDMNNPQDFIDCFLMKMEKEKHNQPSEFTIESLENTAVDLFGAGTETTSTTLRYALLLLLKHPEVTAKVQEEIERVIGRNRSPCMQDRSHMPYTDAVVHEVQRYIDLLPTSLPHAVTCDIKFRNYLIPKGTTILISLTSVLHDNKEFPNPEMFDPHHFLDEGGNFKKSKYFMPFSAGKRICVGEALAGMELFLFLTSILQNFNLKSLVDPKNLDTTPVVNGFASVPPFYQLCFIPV

CCc1cccc(CNC(=O)c2nc3cccc(COCc4ccc(C(=O)O)cc4)c3c(=O)[nH]2)c1
inhibition at 10 µM (CYP2C9): 55%
inhibition at 10 µM (CYP1A2): < 10%
pIC50 [1]: < 4.52
pIC50 (Plasmodium falciparum [2]): 7.60
inhibition in vivo at 50 mg/kg (Plasmodium falciparum [3]): 65%
Activity [4]: Non-Toxic
solubility kinetic [5]: < 1.6 µg/mL
pIC50 (Plasmodium falciparum [6]): 7.51
inhibition at 10 µM (CYP3A4): < 10%
pIC50 (Plasmodium falciparum [7]): 7.70
